Data reported in ChEMBL document CHEMBL1153829, “Exploiting chemical libraries, structure, and genomics in the search for kinase inhibitors” (Science, 1998).
Calls of active or inactive are those of the source. Unless noted, no cut-off for these calls is given here.

Columns and labels:
Saccharomyces cerevisiae [1] = assay: Effect on YHR143W gene expression in delta snq2, delta pdr5 and delta erg6 knock out yeast YRP1 assessed as change in mRNA level at 25 µM after 2 hrs by high-density oligonucleotide array; format: functional, organism-based; details: 25 M
How it was run: (§1)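 Drug-sensitized S. cerevisiae cultures grown to late logarithmic phase, then exposed to 25 μM inhibitor for 2 h. Polyadenylated mRNA isolated, converted to biotin-labeled cRNA and hybridized to a set of four high-density arrays carrying more than 260,000 25-nucleotide oligomers. Transcripts scored as changed when they shifted more than twofold in triplicate hybridizations for each of two independent experiments.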

Saccharomyces cerevisiae [2] = assay: Downregulation of EGT2 mRNA expression in delta snq2, delta pdr5 and delta erg6 knock out yeast YRP1 at 25 µM after 2 hrs by high-density oligonucleotide array; format: functional, organism-based; details: 25 M; how it was run: as §1
Saccharomyces cerevisiae [3] = assay: Induction of YAL061W gene expression in delta snq2, delta pdr5 and delta erg6 knock out yeast YRP1 at 25 µM after 2 hrs by high-density oligonucleotide array; format: functional, organism-based; details: 25 M
How it was run: (§2)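 Drug-sensitized yeast strain grown to late logarithmic phase, then exposed to 25 μM inhibitor for 2 h. Polyadenylated mRNA was isolated and converted to biotin-labeled cRNA, which was hybridized to a set of four arrays carrying over 260,000 25-nucleotide oligomers. Transcripts changing more than twofold were scored, from triplicate hybridizations in each of two independent experiments.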

Saccharomyces cerevisiae [4] = assay: Increase in YBR296c mRNA level in delta snq2, delta pdr5 and delta erg6 knock out yeast YRP1 at 25 µM after 2 hrs by high-density oligonucleotide array; format: functional, organism-based; details: 25 M; how it was run: as §1
Saccharomyces cerevisiae [5] = assay: Effect on HAC1 gene expression in delta snq2, delta pdr5 and delta erg6 knock out yeast YRP1 assessed as change in mRNA level at 25 µM after 2 hrs by high-density oligonucleotide array; format: functional, organism-based; how it was run: as §1
Saccharomyces cerevisiae [6] = assay: Effect on PGM2 gene expression in delta snq2, delta pdr5 and delta erg6 knock out yeast YRP1 assessed as change in mRNA level at 25 µM after 2 hrs by high-density oligonucleotide array; format: functional, organism-based; details: 25 M; how it was run: as §1
Saccharomyces cerevisiae [7] = assay: Effect on CYC3 gene expression in delta snq2, delta pdr5 and delta erg6 knock out yeast YRP1 bearing cdc28-4 mutant allele assessed as change in mRNA level at 25 µM after 2 hrs by high-density oligonucleotide array; format: functional, organism-based; details: 25 M
Saccharomyces cerevisiae [8] = assay: Upregulation of HSP30 gene expression in delta snq2, delta pdr5 and delta erg6 knock out yeast YRP1 at 25 µM after 2 hrs by high-density oligonucleotide array; format: functional, organism-based; details: 25 M; how it was run: as §2
Saccharomyces cerevisiae [9] = assay: Effect on YCL009c gene expression in delta snq2, delta pdr5 and delta erg6 knock out yeast YRP1 bearing cdc28-4 mutant allele assessed as change in mRNA level at 25 µM after 2 hrs by high-density oligonucleotide array; format: functional, organism-based
Saccharomyces cerevisiae [10] = assay: Upregulation of YDL223c gene expression in delta snq2, delta pdr5 and delta erg6 knock out yeast YRP1 at 25 µM after 2 hrs by high-density oligonucleotide array; format: functional, organism-based; details: 25 M; how it was run: as §2
Saccharomyces cerevisiae [11] = assay: Upregulation of SSE2 gene expression in delta snq2, delta pdr5 and delta erg6 knock out yeast YRP1 at 25 µM after 2 hrs by high-density oligonucleotide array; format: functional, organism-based; details: 25 M; how it was run: as §2
Saccharomyces cerevisiae [12] = assay: Increase in PHO8 mRNA level in delta snq2, delta pdr5 and delta erg6 knock out yeast YRP1 at 25 µM after 2 hrs by high-density oligonucleotide array; format: functional, organism-based; how it was run: as §1
Saccharomyces cerevisiae [13] = assay: Effect on CTS1 gene expression in delta snq2, delta pdr5 and delta erg6 knock out yeast YRP1 assessed as change in mRNA level at 25 µM after 2 hrs by high-density oligonucleotide array; format: functional, organism-based; details: 25 M; how it was run: as §1
Saccharomyces cerevisiae [14] = assay: Effect on YGL179C gene expression in delta snq2, delta pdr5 and delta erg6 knock out yeast YRP1 assessed as change in mRNA level at 25 µM after 2 hrs by high-density oligonucleotide array; format: functional, organism-based; details: 25 M; how it was run: as §1
Saccharomyces cerevisiae [15] = assay: Effect on YNR009w gene expression in delta snq2, delta pdr5 and delta erg6 knock out yeast YRP1 assessed as change in mRNA level at 25 µM after 2 hrs by high-density oligonucleotide array; format: functional, organism-based; how it was run: as §1
Saccharomyces cerevisiae [16] = assay: Upregulation of HSP82 gene expression in delta snq2, delta pdr5 and delta erg6 knock out yeast YRP1 at 25 µM after 2 hrs by high-density oligonucleotide array; format: functional, organism-based; how it was run: as §2
Saccharomyces cerevisiae [17] = assay: Increase in PHO81 mRNA level in delta snq2, delta pdr5 and delta erg6 knock out yeast YRP1 at 25 µM after 2 hrs by high-density oligonucleotide array; format: functional, organism-based; details: 25 M; how it was run: as §1
Saccharomyces cerevisiae [18] = assay: Downregulation of HTA2 mRNA expression in delta snq2, delta pdr5 and delta erg6 knock out yeast YRP1 at 25 µM after 2 hrs by high-density oligonucleotide array; format: functional, organism-based; how it was run: as §1
Saccharomyces cerevisiae [19] = assay: Decrease in RPL26B mRNA level in delta snq2, delta pdr5 and delta erg6 knock out yeast YRP1 at 25 µM after 2 hrs by high-density oligonucleotide array; format: functional; how it was run: as §1
Saccharomyces cerevisiae [20] = assay: Upregulation of HSP104 gene expression in delta snq2, delta pdr5 and delta erg6 knock out yeast YRP1 at 25 µM after 2 hrs by high-density oligonucleotide array; format: functional, organism-based; details: 25 M; how it was run: as §2
Saccharomyces cerevisiae [21] = assay: Effect on FAR1 gene expression in delta snq2, delta pdr5 and delta erg6 knock out yeast YRP1 assessed as change in mRNA level at 25 µM after 2 hrs by high-density oligonucleotide array; format: functional, organism-based; how it was run: as §1
Saccharomyces cerevisiae [22] = assay: Decrease in RPL4A mRNA level in delta snq2, delta pdr5 and delta erg6 knock out yeast YRP1 at 25 µM after 2 hrs by high-density oligonucleotide array; format: functional; how it was run: as §1
Saccharomyces cerevisiae [23] = assay: Effect on YBR214w gene expression in delta snq2, delta pdr5 and delta erg6 knock out yeast YRP1 assessed as change in mRNA level at 25 µM after 2 hrs by high-density oligonucleotide array; format: functional, organism-based; how it was run: as §1
Saccharomyces cerevisiae [24] = assay: Down regulation of CLB2 mRNA expression in delta snq2, delta pdr5 and delta erg6 knock out yeast YRP1 assessed as change in mRNA level at 25 µM after 2 hrs by high-density oligonucleotide array; format: functional, organism-based; how it was run: as §1
Saccharomyces cerevisiae [25] = assay: Effect on YGL121C gene expression in delta snq2, delta pdr5 and delta erg6 knock out yeast YRP1 bearing cdc28-4 mutant allele assessed as change in mRNA level at 25 µM after 2 hrs by high-density oligonucleotide array; format: functional, organism-based; details: 25 M
Saccharomyces cerevisiae [26] = assay: Induction of PGM2 gene expression in delta snq2, delta pdr5 and delta erg6 knock out yeast YRP1 at 25 µM after 2 hrs by high-density oligonucleotide array; format: functional, organism-based; details: 25 M; how it was run: as §2
Saccharomyces cerevisiae [27] = assay: Induction of GPH1 gene expression in delta snq2, delta pdr5 and delta erg6 knock out yeast YRP1 bearing cdc28-4 mutant allele at 25 µM after 2 hrs by high-density oligonucleotide array; format: functional, organism-based; details: 25 M
How it was run: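 cdc28-4 temperature-sensitive strain and its isogenic wild type were profiled at the permissive temperature of 25°C. Polyadenylated mRNA was converted to biotin-labeled cRNA and hybridized to high-density oligonucleotide arrays. Transcripts changing more than twofold were scored, from triplicate hybridizations of RNA from a single experiment.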

Saccharomyces cerevisiae [28] = assay: Effect on YLR311C gene expression in delta snq2, delta pdr5 and delta erg6 knock out yeast YRP1 bearing cdc28-4 mutant allele assessed as change in mRNA level at 25 µM after 2 hrs by high-density oligonucleotide array; format: functional, organism-based; details: 25 M
Saccharomyces cerevisiae [29] = assay: Downregulation of CLB1 mRNA expression in delta snq2, delta pdr5 and delta erg6 knock out yeast YRP1 at 25 µM after 2 hrs by high-density oligonucleotide array; format: functional, organism-based; details: 25 M; how it was run: as §1
Saccharomyces cerevisiae [30] = assay: Upregulation of PDR10 gene expression in delta snq2, delta pdr5 and delta erg6 knock out yeast YRP1 at 25 µM after 2 hrs by high-density oligonucleotide array; format: functional, organism-based; details: 25 M; how it was run: as §2

| Structure (SMILES) | Activity (Saccharomyces cerevisiae [1]) | Activity (Saccharomyces cerevisiae [2]) | Activity (Saccharomyces cerevisiae [3]) | Activity (Saccharomyces cerevisiae [4]) | Activity (Saccharomyces cerevisiae [5]) | Activity (Saccharomyces cerevisiae [6]) | Activity (Saccharomyces cerevisiae [7]) | Activity (Saccharomyces cerevisiae [8]) | Activity (Saccharomyces cerevisiae [9]) | Activity (Saccharomyces cerevisiae [10]) | Activity (Saccharomyces cerevisiae [11]) | Activity (Saccharomyces cerevisiae [12]) | Activity (Saccharomyces cerevisiae [13]) | Activity (Saccharomyces cerevisiae [14]) | Activity (Saccharomyces cerevisiae [15]) | Activity (Saccharomyces cerevisiae [16]) | Activity (Saccharomyces cerevisiae [17]) | Activity (Saccharomyces cerevisiae [18]) | fold change (FC) (Saccharomyces cerevisiae [19]) | Activity (Saccharomyces cerevisiae [20]) | further results |
| --- | --- | --- | --- | --- | --- | --- | --- | --- | --- | --- | --- | --- | --- | --- | --- | --- | --- | --- | --- | --- | --- |
| CN1CC[C@H](c2c(O)cc(O)c3c(=O)cc(-c4ccccc4Cl)oc23)[C@H](O)C1 [ALVOCIDIB] | Active | Active | Active | Active | Active | Active | Active | Active | Active | Active | Active | Active | Active | Active | Active | Active | Active | Active | 3 | Active | Activity (Saccharomyces cerevisiae [21]): Active; fold change (FC) (Saccharomyces cerevisiae [22]): 3; Activity (Saccharomyces cerevisiae [23]): Active; Activity (Saccharomyces cerevisiae [24]): Active; Activity (Saccharomyces cerevisiae [25]): Active; Activity (Saccharomyces cerevisiae [26]): Active; Activity (Saccharomyces cerevisiae [27]): Active; Activity (Saccharomyces cerevisiae [28]): Active; Activity (Saccharomyces cerevisiae [29]): Active; Activity (Saccharomyces cerevisiae [30]): Active |
| CC(C)n1cnc2/c(=N/c3cccc(Cl)c3)nc(NCCO)[nH]c21 | Active | Active | Active | Active | Active | Active | Active | Active | Active | Active | Active | Active | Active | Active | Active | Active | Active | Active | 3 | Active | Activity (Saccharomyces cerevisiae [21]): Active; fold change (FC) (Saccharomyces cerevisiae [22]): 3; Activity (Saccharomyces cerevisiae [23]): Active; Activity (Saccharomyces cerevisiae [24]): Active; Activity (Saccharomyces cerevisiae [25]): Active; Activity (Saccharomyces cerevisiae [26]): Active; Activity (Saccharomyces cerevisiae [27]): Active; Activity (Saccharomyces cerevisiae [28]): Active; Activity (Saccharomyces cerevisiae [29]): Active; Activity (Saccharomyces cerevisiae [30]): Active |
